Experimental findings from ChEMBL document CHEMBL3091364, “Benzyloxybenzylammonium chlorides: Simple amine salts that display anticonvulsant activity” (Bioorg Med Chem, 2013) are described below.

For assay [1], the species on record is Rattus norvegicus. Kind of assay: Inhibition of Na+ channel in rat embryonic cortical neurons assessed as frequency-dependent decrease in current amplitude at 10 uM at -80 mV holding potential by whole-cell voltage clamp assay.
For assay [2], the species on record is Rattus norvegicus. The experiment in a line: Induction of Na+ channel slow inactivation in rat embryonic cortical neurons at 10 uM by whole-cell voltage clamp assay.
Assay [3] is filed under the species Rattus norvegicus. The experiment in a line: Activity at Na+ channel in rat embryonic cortical neurons assessed as effect on total macroscopic sodium current at 10 uM by whole-cell voltage clamp assay.
Assay [4] relates to Rattus norvegicus. Kind of assay: Anticonvulsant activity in po dosed albino Sprague-Dawley rat assessed as protection against maximal electroshock-induced seizures measured at 1 hr. The class given is functional. The procedure, abridged:
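Screened under the NINDS ASP in male albino Carworth Farms No. 1 mice (ip) or male albino Sprague-Dawley rats (ip or po), using MES, 6 Hz (32 mA) and subcutaneous pentylenetetrazol seizure tests. Initial qualitative tests used preset doses (e.g., 30, 50, 100 mg/kg). ED50 values with 95% confidence intervals came from dose–response data collected at the time of peak effect.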

The next assay concerns Mus musculus. Kind of assay: Anticonvulsant activity in corneally kindled mouse assessed as protection against seizure at 28 mg/kg, ip. The format is functional, organism-based. Also noted: dose 28 mg/kg. Put shortly: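 Corneally kindled mouse seizure model with ip dosing. Protection was scored in 4 animals, and the average seizure score was recorded.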

The source made the active and inactive calls. The rule behind the calls is not given here.

Regarding `Cl.NCc1ccc(OCc2ccccc2OC(F)(F)F)cc1`, in the assay listed under Rattus norvegicus [1], the inhibition entry is “inactive”. For the same compound, the result in the assay listed under Rattus norvegicus [2] was Active. Moreover, in the assay listed under Rattus norvegicus [3], the result was inactive. The ED50 with Rattus norvegicus [4] came to 30 mg/kg.

With `Cl.NCc1ccc(OCc2cccc(OC(F)(F)F)c2)cc1`, the outcome in the assay with Mus musculus was Active.
